# Screens (PubChem BioAssay)
# Hits are enriched below; roughly 2.8% of the tested compounds scored in any of these assays.
# eIF4E 4G PPI – blocks eIF4E binding to eIF4G; P63073+Q04637; TR-FRET eIF4E-eIF4GI(517-606) binding, 2 h; inhibition, % at 21.7 µM; 220,000 tested, 0.37% active;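 note: 0% = full FRET control wells and 100% = background wells lacking eIF4GI fragment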
# Wee1 stabilizer – inhibitors of human Wee1 degradation | P30291 | HeLa Luc-Wee1K328M stability, luciferase luminescence; 100% = proteasome inhibitor MG132 effect | reporter increase, % at 5 µM | 220,000 tested, 1.2% active;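 active = activation above the mean of all tested compounds plus 3 SD, set per screening run, cut at about 8.8% in these data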;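 note: cells exposed to compound for 20 h before luminescence read; 0% = DMSO alone and 100% = MG132 at 30 µM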
# Target sequence (P30291 whole entry K328M): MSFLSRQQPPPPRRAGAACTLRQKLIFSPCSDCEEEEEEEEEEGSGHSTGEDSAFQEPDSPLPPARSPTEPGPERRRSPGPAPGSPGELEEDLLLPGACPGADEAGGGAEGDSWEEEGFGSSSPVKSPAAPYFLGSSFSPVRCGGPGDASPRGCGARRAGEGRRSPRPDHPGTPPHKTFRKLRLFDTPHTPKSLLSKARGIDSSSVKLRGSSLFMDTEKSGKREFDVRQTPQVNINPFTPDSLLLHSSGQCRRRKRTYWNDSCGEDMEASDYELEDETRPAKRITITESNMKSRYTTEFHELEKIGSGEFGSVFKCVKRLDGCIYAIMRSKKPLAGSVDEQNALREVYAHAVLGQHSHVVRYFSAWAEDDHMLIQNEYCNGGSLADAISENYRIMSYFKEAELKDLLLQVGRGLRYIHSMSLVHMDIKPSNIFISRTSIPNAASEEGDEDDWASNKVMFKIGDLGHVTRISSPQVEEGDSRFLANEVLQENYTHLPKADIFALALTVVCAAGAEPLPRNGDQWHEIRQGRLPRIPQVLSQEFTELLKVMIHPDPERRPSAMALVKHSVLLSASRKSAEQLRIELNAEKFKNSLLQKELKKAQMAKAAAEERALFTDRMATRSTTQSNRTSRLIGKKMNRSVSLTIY
# RBBP9 inhibitor – human RBBP9 hydrolase inhibition. 220,000 tested, 0.2% active. AID 1515. recombinant RBBP9, FP-Rh probe fluorescence polarization. inhibition, % at 7.94 µM;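 active = inhibition above the campaign mean of all tested compounds plus 3 SD, cut at about 14% in these data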;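 note: plate controls were DMSO wells with RBBP9 for no effect and wells lacking RBBP9 protein for full effect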
#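 System: RBBP9 protein / Quantity: 2.5 µM RBBP9 dispensing solution, before mixing / Also added: Serine-hydrolase probe FP-Rh, 375 nM pre-mixing / Dosing: 7.94 µM single dose, 0.794% DMSO / Timing: enzyme-compound preincubation 30 min, then probe labeling 45 min, 25 °C / Signal: FP readout at 525/598 nm / Controls: DMSO-treated enzyme wells and wells lacking RBBP9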
# NCF1 inh – p47phox (human) inhibition; P14598; p47phox/p22phox peptide binding, fluorescence polarization, 2 h; inhibition, % at 24.7 µM; 220,000 tested, 0.53% active;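 note: 0% = p47phox with labelled peptide and 100% = labelled peptide alone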
# 14-3-3 Bad inh – disrupts binding of bovine 14-3-3 zeta to phospho-Bad peptide. P63103. TR-FRET 14-3-3zeta/Dy647-pBad peptide displacement, 1 h. inhibition, % at 21.7 µM. 220,000 tested, 0.71% active;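 active = inhibition above about 70%, limit read from the data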;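 note: 0% = full 14-3-3 plus peptide FRET controls and 100% = background without 14-3-3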
# * hit, by the source's call; . = no result shown; [ ] = remark or other dose.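 Rule for the calls, unless noted: active = inhibition above about 30% (limit read from the data); inactive = the rest.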
SMILES,eIF4E 4G PPI,Wee1 stabilizer,RBBP9 inhibitor,NCF1 inh,14-3-3 Bad inh
CC1(C)CC(N(CCc2ccccc2)Cc2ccccc2)CCO1 (configuration not stated),0,2,1,1,3
CCN1CCN(Cc2cc(Br)cc(Br)c2O)CC1,1,1,-9,5,78*
CSCc1nnc2n1-c1ccc(Cl)cc1C(c1ccccc1)=NC2,5,1,-1,-6,-8
C=C(C=O)C[C@@H]1C[C@H](O)C2OC3C[C@]4(C)OC5/C=C\CC6OC7C(CC=CCC6OC5CCCC4OC3CC2O1)OC1CC2OC3CC(=O)OC3C[C@@H](C)C[C@@]2(C)OC1C[C@@H]7C (some centres not stated),-3,.,.,-9,-2
O=C1C2C3CCC(O3)C2C(=O)N1CCO (configuration not stated),0,2,11,-18,2
CN1OCC2Cn3c(nc4ccccc43)C21 (configuration not stated),-1,.,.,-11,-2
C=CC(C)C(C(=O)c1ccccc1)N(C)C (configuration not stated),-1,-2,-1,-1,1
Cc1ccc(N)c(C(=O)c2ccc(Br)cc2)c1,2,9.9*,2,-6,-14
O=c1[nH]c(=O)n(Cc2ccc(F)cc2)c(O)c1C=NCC1CCCO1 (configuration not stated),-1,8.9*,-4,4,3
O=C(/C=C/c1c[nH]c2ccccc12)c1c(O)n(CCc2ccccc2)c(=O)[nH]c1=O,2,-2,-2,-256,3
O=C1NC(=O)C(CCc2ccncc2)(Cc2ccc(OCc3ccccc3)cc2)C(=O)N1,-7,8.8*,2,4,0
CN1C(=O)N(C)C(=O)C2(Cc3cc(N)ccc3N3CCN(c4ccccc4F)CC32)C1=O (configuration not stated),10,-2,-5,-5,82*
CC(Cc1ccccc1)[n+]1cc(/N=C(\[O-])N(C)C)on1 (configuration not stated),-3,1,-2,6,85*
CC1(CCl)CN1S(=O)(=O)c1ccccc1 (configuration not stated),-11,-1,-1,14,-3
CCC(C)N1C(=O)/C(=C\c2ccc(N3CCCCCC3)cc2)C(=O)NC1=S (configuration not stated),5,1,-7,56*,-18
CN1C2c3ccccc3C3C4c5ccccc5C(C31)C(C2[N+](=O)[O-])N4C (configuration not stated),2,1,0,92*,-6
Fc1ccc2c(c1)nnn2C1CCN(Cc2nnnn2CCc2ccccc2)CC1,-12,1,-2,-4,76*
Cc1cc(OCCN2CC2)c2ccccc2n1,-1,-1,-8,-2,1
CC(=O)Cc1c[nH]c2ccccc12,97*,1,0,-8,-6
COc1ccc(CC2C(=O)NC(=O)N(c3ccccc3)C2=O)c(OC)c1 (configuration not stated),69*[fluorescence artefact?],-2,-6,6,3
CC1CCN(C(=O)CCl)CC1,0,-3,-6,3,6
O=c1c2ccccc2[se]n1-c1ccccc1,77*,-1,-84,85*,28
COc1ccc(CC2C(=O)N(c3ccccc3)C(=O)N(c3ccccc3)C2=O)c(OC)c1,1,1,8,-10,35
CCOc1ccc(-n2c(O)c(N=Nc3ccc([N+](=O)[O-])cc3)c(=O)[nH]c2=O)cc1,4,0,0,3,-10
CSc1ccc(CNC2CN3CCC2CC3)cc1 (configuration not stated),4,-1,-3,-6,58
SMILES,eIF4E 4G PPI,Wee1 stabilizer,RBBP9 inhibitor,NCF1 inh,14-3-3 Bad inh
Cc1nc2ccccc2c(=O)n1-c1cc(F)ccc1F,-7,-2,-1,-5,-4
CCN1CCN(Cc2cc(Br)ccc2O)CC1,0,5,0,-187,41
CCN(CC)c1ccc(/C=N/c2sc3c(c2C#N)C2CCN3CC2)c(O)c1,12,5,-5,74*,-2
CN1CCN(c2ccc([N+](=O)[O-])c(N/N=C3\CN4CCC3CC4)c2)CC1,1,-2,2,-8,3
CN1CSC(=S)N(C)C1,-3,3,0,-20,1
Clc1ccccc1CNC1CN2CCC1CC2 (configuration not stated),4,11*,3,-45,23
Cn1c(O)c(C=NCCCN2CCCC2=O)c(=O)n(C)c1=O,5,-1,-5,-7,-10
CN1C(=O)/C(=C\c2ccc(N3CCCCCC3)cc2)C(=O)NC1=S,1,0,-6,14,1
CCC(C)N1C(=O)/C(=C\c2cnc(N(C)C)nc2)C(=O)NC1=S (configuration not stated),-1,5,1,-6,3
CC[C@@H](C(N)=O)N1CCCC1=O,98*,-1,-3,-16,4
C1=C(CCNCc2ccccc2)CCCC1,-2,9.3*,-3,-3,4
CCCC(=O)OCC[N+](C)(C)C,-1,9.4*,-9,-7,-4
CC(=O)Nc1ccc(OCCF)cc1,-2,2,3,0,-4
O=C(CN1CCCC1=O)N1CCOCC1,0,0,-2,-3,-11
O=C(COC(=O)c1cccc(O)c1)Nc1ccc(Cl)cc1C(=O)c1ccccc1,-2,-1,-15,2,7
O=C(O)CCC(=O)NCCC1=c2ccccc2=N/C1=C\c1c(O)n(Cc2ccc(F)cc2)c(=S)[nH]c1=O,60*,0,-2,-238,75*
CCC(C)N1C(=O)/C(=C\c2cc3c4c(c2)CCCN4CCC3)C(=O)NC1=S (configuration not stated),0,0,-1,63*,-6
Cc1ccc[n+](CC(O)Cn2c3ccccc3c3ccccc32)c1 (configuration not stated),1,0,-4,10,10
Fc1ccc(CNCCc2ccccc2)cc1,7,-3,-9,0,36
NC1CCCCC1N=Cc1c(O)n(Cc2ccc(F)cc2)c(=O)[nH]c1=O (configuration not stated),5,1,-8,-9,-12
Cc1c(N)c(C)c([N+](=O)[O-])c(C)c1[N+](=O)[O-],5,5,-12,-7,-3
C=C1[C@@H](C)[C@H]2[C@H](Cc3ccccc3)NC(=O)[C@]23OC(=O)/C=C/[C@H](O)CCC[C@@H](C)C/C=C/[C@H]3[C@@H]1O,7,-1,5,31*,2
CC1Oc2cc3c(-c4c(O)cc(O)c5c(O)c6c(cc45)OC(C)C(C)C6=O)c(O)cc(O)c3c(O)c2C(=O)C1C (configuration not stated),56*,4,14,-12,25
